≈ marks a conversion by molar mass, not a printed value.
Columns and labels:
[1] = Clearance in Sprague-Dawley rat at 2 mg/kg, iv; assay type: ADME, organism-based; set-up: dose 2 mg/kg, route intravenous; details: in vivo
Method in brief: (§1)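 Male Sprague–Dawley rats given 2.0 mg/kg iv (in DMSO) or 2.0 mg/kg po. Values are the mean of three rats. Reported parameters are CL, Vdss, t1/2, AUC(0-inf) and oral F.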

[2] = molecular target: Mitogen-activated protein kinase 14 (Homo sapiens, UniProt Q16539); assay: Inhibition of human recombinant p38alpha assessed as phosphorylation of ATF2 by scintillation proximity assay
Chain of Mitogen-activated protein kinase 14 (Q16539 whole entry): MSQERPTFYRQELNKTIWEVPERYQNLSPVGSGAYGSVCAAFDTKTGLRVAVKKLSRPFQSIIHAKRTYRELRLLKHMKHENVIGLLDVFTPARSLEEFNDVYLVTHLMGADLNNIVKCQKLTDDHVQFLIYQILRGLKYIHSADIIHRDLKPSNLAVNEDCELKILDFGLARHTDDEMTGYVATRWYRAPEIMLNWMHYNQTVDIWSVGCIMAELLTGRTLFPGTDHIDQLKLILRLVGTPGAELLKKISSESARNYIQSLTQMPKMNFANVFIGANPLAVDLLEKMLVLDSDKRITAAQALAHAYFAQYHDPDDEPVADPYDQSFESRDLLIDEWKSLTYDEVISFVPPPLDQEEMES

[3] = test system: THP-1; assay: Inhibition of LPS-induced TNFalpha release in human THP1 cells after 3 hrs; assay type: functional, cell-based; details: THP-1, 3 h
Method in brief: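 THP1 cell line challenged with LPS, with TNFα secretion as read-out. IC50 is the mean of at least three independent dose–response curves, or of two where flagged.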

[4] = test system: Blood; assay: Inhibition of TNF-alpha-stimulated IL8 production in human whole blood incubated for 1 hr before TNFalpha challenge measured after 16 to 18 hrs; assay type: functional, tissue-based
Method in brief: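 Human whole blood diluted to 50% and stimulated with TNFα, with IL-8 secretion as read-out. IC50 is the mean of at least three independent dose–response curves, or of two where flagged.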

[5] = molecular target: Mitogen-activated protein kinase 11 (Homo sapiens, UniProt Q15759); assay: Inhibition of p38beta
Chain of Mitogen-activated protein kinase 11 (Q15759 whole entry): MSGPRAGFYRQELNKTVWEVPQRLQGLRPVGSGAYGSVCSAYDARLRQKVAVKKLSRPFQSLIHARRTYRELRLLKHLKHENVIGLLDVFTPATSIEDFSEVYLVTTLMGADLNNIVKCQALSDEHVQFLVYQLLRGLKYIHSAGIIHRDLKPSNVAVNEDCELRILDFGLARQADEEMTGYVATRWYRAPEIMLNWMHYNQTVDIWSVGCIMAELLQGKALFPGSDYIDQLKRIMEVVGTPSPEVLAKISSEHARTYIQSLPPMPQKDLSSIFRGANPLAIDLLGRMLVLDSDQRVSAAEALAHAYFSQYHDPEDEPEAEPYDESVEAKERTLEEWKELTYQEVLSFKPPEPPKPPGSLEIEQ

[6] = molecular target: T1, Mitogen-activated protein kinase 12 (Homo sapiens, UniProt P53778); assay: Inhibition of p38-gamma
T1 sequence (P53778 whole entry): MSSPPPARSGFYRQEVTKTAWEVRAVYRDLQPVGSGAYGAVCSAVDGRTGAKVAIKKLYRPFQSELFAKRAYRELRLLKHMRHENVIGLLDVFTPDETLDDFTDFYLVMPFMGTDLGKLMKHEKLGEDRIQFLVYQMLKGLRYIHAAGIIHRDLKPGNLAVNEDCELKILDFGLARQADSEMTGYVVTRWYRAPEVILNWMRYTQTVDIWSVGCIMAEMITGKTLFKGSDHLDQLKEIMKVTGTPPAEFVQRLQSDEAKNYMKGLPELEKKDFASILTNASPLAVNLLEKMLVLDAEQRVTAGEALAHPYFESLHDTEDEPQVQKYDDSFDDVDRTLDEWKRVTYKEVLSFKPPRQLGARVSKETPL

[7] = molecular target: T2, Mitogen-activated protein kinase 13 (Homo sapiens, UniProt O15264); assay: Inhibition of p38delta
T2 sequence (O15264 whole entry): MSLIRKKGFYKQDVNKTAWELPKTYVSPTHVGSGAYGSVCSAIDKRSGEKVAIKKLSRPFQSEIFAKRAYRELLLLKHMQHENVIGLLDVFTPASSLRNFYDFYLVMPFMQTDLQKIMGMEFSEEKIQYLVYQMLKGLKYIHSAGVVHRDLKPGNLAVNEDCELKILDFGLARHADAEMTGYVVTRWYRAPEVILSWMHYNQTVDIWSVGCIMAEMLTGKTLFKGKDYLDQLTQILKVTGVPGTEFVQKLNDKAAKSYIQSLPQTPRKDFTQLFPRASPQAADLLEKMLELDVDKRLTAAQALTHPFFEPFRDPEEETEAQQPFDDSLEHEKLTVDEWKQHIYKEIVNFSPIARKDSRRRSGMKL

[8] = molecular target: Mitogen-activated protein kinase 8 (Homo sapiens, UniProt P45983); assay: Inhibition of JNK1
Chain of Mitogen-activated protein kinase 8 (P45983 whole entry): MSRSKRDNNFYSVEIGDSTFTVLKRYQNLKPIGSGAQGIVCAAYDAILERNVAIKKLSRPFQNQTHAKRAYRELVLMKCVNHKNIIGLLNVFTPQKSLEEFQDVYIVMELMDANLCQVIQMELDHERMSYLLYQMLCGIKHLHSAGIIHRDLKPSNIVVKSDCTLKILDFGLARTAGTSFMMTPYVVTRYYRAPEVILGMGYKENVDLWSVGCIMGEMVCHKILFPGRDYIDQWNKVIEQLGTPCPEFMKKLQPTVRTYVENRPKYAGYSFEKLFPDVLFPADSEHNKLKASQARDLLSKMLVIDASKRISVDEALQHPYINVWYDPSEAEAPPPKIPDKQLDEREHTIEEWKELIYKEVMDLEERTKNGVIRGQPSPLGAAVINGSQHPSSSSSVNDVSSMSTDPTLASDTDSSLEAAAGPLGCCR

[9] = molecular target: Mitogen-activated protein kinase 9 (Homo sapiens, UniProt P45984); assay: Inhibition of JNK2
Chain of Mitogen-activated protein kinase 9 (P45984 whole entry): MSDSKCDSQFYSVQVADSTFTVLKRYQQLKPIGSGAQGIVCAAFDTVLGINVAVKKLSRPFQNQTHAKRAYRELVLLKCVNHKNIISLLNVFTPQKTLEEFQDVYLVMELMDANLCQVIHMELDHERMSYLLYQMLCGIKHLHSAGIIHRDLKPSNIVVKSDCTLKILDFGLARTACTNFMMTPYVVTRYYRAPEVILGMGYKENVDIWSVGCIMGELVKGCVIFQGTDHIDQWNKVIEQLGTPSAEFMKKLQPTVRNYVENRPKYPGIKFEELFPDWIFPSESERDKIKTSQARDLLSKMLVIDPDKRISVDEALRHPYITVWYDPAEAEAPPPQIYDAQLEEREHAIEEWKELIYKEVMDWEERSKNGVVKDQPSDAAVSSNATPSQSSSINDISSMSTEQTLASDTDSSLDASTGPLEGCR

[10] = molecular target: Mitogen-activated protein kinase 10 (Homo sapiens, UniProt P53779); assay: Inhibition of JNK3
Chain of Mitogen-activated protein kinase 10 (P53779 whole entry): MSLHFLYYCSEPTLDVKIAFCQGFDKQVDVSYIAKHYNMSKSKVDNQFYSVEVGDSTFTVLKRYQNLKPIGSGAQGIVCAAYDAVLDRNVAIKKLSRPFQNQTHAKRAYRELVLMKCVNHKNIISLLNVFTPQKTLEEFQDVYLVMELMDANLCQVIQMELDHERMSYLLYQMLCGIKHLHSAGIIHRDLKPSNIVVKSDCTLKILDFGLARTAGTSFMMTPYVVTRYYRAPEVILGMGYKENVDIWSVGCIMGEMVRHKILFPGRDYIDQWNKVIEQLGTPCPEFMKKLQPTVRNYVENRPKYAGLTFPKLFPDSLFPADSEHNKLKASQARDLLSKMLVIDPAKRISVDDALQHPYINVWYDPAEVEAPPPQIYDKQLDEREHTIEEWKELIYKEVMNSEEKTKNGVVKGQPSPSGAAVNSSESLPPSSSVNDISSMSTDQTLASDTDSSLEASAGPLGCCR

[11] = molecular target: Cytochrome P450 3A4 (Homo sapiens, UniProt P08684); assay: Inhibition of CYP3A4; assay type: ADME
Chain of Cytochrome P450 3A4 (P08684 whole entry): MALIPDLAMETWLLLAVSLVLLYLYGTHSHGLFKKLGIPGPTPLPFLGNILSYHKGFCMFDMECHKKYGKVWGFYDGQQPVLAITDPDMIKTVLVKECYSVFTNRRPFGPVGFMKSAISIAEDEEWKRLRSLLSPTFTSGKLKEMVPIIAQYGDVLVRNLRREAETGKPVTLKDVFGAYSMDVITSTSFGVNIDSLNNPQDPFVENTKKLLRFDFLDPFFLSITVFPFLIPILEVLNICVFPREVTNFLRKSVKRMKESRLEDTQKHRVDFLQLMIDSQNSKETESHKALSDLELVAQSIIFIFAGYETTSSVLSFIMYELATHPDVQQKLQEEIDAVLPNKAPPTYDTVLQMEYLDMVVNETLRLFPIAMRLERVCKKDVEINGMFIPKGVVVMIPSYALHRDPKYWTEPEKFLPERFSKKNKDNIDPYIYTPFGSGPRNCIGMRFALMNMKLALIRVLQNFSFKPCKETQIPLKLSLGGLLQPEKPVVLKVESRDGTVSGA

[12] = molecular target: T3, Cytochrome P450 1A2 (Homo sapiens, UniProt P05177); assay: Inhibition of CYP1A2; assay type: ADME
T3 sequence (P05177 whole entry): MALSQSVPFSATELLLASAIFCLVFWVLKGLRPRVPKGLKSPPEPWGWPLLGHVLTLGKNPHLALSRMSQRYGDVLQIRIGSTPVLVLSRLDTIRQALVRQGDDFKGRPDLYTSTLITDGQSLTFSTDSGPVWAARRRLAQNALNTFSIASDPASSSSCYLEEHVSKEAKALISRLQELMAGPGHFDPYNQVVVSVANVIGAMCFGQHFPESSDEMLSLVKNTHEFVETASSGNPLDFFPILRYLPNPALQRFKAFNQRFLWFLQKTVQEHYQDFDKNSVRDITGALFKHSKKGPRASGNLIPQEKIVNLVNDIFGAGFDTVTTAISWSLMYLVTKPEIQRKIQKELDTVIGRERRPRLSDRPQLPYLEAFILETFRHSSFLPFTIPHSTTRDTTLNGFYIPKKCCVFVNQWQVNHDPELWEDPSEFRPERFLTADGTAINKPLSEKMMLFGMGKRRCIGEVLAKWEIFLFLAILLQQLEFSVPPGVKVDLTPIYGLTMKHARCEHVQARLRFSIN

[13] = molecular target: Cytochrome P450 2C9 (Homo sapiens, UniProt P11712); assay: Inhibition of CYP2C9; assay type: ADME
Chain of Cytochrome P450 2C9 (P11712 whole entry): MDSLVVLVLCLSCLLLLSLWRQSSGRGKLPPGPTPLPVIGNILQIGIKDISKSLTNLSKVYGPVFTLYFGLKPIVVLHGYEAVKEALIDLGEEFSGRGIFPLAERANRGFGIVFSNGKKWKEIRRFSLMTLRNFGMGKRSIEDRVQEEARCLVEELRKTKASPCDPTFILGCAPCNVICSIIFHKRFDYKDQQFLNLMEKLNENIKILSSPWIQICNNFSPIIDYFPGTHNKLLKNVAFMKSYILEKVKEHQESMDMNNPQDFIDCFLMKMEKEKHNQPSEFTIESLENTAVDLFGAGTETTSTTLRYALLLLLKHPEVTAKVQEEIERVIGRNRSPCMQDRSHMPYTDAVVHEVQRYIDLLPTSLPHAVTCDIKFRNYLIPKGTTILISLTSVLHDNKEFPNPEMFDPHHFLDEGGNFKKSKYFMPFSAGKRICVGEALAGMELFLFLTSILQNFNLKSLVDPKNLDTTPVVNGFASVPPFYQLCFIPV

[14] = molecular target: Cytochrome P450 2C19 (Homo sapiens, UniProt P33261); assay: Inhibition of CYP2C19; assay type: ADME
Chain of Cytochrome P450 2C19 (P33261 whole entry): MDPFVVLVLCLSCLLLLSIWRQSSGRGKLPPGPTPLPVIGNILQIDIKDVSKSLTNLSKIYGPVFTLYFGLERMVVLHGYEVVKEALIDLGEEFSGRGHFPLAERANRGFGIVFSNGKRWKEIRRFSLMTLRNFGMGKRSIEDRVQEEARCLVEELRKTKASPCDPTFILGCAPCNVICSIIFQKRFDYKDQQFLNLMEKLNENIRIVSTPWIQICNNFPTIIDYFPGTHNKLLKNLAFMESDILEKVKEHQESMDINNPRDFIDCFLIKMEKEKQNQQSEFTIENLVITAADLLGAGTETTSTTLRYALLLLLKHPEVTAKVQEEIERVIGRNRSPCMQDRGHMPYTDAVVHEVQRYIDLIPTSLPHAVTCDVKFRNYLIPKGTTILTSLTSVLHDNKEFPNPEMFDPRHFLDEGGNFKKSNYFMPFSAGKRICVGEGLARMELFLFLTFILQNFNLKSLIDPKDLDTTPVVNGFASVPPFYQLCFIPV

[15] = molecular target: Cytochrome P450 2D6 (Homo sapiens, UniProt P10635); assay: Inhibition of CYP2D6; assay type: ADME
Chain of Cytochrome P450 2D6 (P10635 whole entry): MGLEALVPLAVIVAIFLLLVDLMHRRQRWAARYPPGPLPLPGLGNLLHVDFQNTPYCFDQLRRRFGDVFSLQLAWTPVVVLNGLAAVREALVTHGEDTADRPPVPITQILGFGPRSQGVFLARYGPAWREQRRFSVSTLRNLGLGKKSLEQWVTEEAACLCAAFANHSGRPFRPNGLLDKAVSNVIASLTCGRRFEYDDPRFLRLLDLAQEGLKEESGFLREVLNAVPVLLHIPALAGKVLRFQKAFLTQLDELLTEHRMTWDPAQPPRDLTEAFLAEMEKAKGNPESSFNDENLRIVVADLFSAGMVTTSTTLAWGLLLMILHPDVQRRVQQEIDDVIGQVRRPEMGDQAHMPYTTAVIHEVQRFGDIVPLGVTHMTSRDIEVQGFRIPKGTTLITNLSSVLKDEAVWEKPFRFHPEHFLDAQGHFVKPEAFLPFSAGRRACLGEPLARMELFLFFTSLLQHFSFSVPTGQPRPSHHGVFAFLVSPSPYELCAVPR

[16] = Volume of distribution at steady state in Sprague-Dawley rat at 2 mg/kg, iv; assay type: ADME, organism-based; set-up: dose 2 mg/kg, route intravenous; details: in vivo, read-out: Vdss; method in brief: as §1
[17] = Half life in Sprague-Dawley rat at 2 mg/kg, iv; assay type: ADME, organism-based; set-up: dose 2 mg/kg, route intravenous; details: in vivo; method in brief: as §1
[18] = AUC (0 to infinity) in Sprague-Dawley rat at 2 mg/kg, po; assay type: ADME, organism-based; set-up: time infinity, dose 2 mg/kg, route oral; details: plasma; method in brief: as §1
[19] = Oral bioavailability in Sprague-Dawley rat at 2 mg/kg; assay type: ADME, organism-based; details: in vivo; method in brief: as §1
[20] = species on record: Rattus norvegicus; assay: Plasma concentration in Lewis rat at ED50; assay type: ADME, organism-based; details: in vivo
[21] = Ratio of drug level in brain to plasma in Lewis rat; assay type: ADME; details: read-out: BPR
[22] = Solubility in 0.01N HCl; assay type: physicochemical
[23] = Solubility in phosphate buffered saline; assay type: physicochemical
[24] = Solubility in simulated intestinal fluid; assay type: physicochemical
[25] = Protein binding in rat plasma by ultrafiltration method; details: read-out: PPB (converted)
[26] = species on record: Homo sapiens; assay: Protein binding in human plasma by ultrafiltration method; details: read-out: PPB (converted)
[27] = molecular target: RAF proto-oncogene serine/threonine-protein kinase (Homo sapiens) (UniProt P04049); assay: Inhibition of c-Raf at 1.5 uM; values are per cent of control
Chain of RAF proto-oncogene serine/threonine-protein kinase (Homo sapiens) (P04049 whole entry): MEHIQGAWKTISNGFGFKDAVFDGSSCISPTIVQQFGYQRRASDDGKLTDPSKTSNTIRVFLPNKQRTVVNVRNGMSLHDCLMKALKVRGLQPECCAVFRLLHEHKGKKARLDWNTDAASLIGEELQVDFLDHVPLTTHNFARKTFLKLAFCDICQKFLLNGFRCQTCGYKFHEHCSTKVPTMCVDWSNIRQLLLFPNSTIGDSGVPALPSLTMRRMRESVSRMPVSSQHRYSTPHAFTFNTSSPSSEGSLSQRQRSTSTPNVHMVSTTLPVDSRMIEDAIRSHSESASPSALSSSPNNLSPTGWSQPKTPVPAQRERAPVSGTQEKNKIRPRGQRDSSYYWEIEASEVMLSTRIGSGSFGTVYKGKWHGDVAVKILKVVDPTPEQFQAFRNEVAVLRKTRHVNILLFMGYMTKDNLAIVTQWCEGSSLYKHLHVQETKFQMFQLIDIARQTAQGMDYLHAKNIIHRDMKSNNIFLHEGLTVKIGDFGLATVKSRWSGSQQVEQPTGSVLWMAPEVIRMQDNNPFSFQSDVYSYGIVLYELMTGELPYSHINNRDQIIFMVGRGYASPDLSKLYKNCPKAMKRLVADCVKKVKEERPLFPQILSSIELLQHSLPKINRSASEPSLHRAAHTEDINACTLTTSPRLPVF

[28] = test system: Rattus norvegicus; assay: Inhibition of LPS-induced TNFalpha production in po dosed Lewis rat administered 60 mins prior to LPS challenge measured after 90 mins by ELISA
[29] = test system: Rattus norvegicus; assay: Inhibition of LPS-induced TNFalpha production in Lewis rat at 0.1 mg/kg, po administered 60 mins prior to LPS challenge measured after 90 mins by ELISA
[30] = test system: Rattus norvegicus; assay: Inhibition of LPS-induced TNFalpha production in Lewis rat at 0.3 mg/kg, po administered 60 mins prior to LPS challenge measured after 90 mins by ELISA
[31] = test system: Rattus norvegicus; assay: Inhibition of LPS-induced TNFalpha production in Lewis rat at 0.01 mg/kg, po administered 60 mins prior to LPS challenge measured after 90 mins by ELISA
[32] = test system: Rattus norvegicus; assay: Inhibition of LPS-induced TNFalpha production in Lewis rat at 0.03 mg/kg, po administered 60 mins prior to LPS challenge measured after 90 mins by ELISA

Cn1c(=O)cc(Nc2cc(C(=O)NC3CC3)ccc2Cl)c2cnn(-c3ccc(F)cc3)c21
clearance [1]: 4.33 mL/min/kg
IC50 [2]: 0.0015 µM
IC50 [3]: 0.0011 µM
IC50 [4]: 0.0025 µM
IC50 [5]: 0.004 µM
IC50 [6]: > 10 µM
IC50 [7]: > 10 µM
IC50 [8]: > 10 µM
IC50 [9]: > 10 µM
IC50 [10]: > 10 µM
IC50 [11]: > 30 µM
IC50 [12]: > 30 µM
IC50 [13]: > 21 µM
IC50 [14]: > 21 µM
IC50 [15]: > 21 µM
Vd [16]: 0.97 L/kg
half-life [17]: 5.8 h
AUC(0-inf) [18]: 6550 ng·h/mL
bioavailability [19]: 84%
Cp [20]: 3.2 ng/mL
Kp [21]: 0.04
solubility [22]: 31.2 µg/mL (≈ 69 µM)
solubility [23]: 26.6 µg/mL (≈ 58.9 µM)
solubility [24]: 38.8 µg/mL (≈ 85.9 µM)
fraction unbound [25]: 0.03
fraction unbound [26]: 0.06
residual activity [27]: 40%
ED50 [28]: 0.1 mg/kg
inhibition in vivo at 0.1 mg/kg [29]: 50.1%
inhibition in vivo at 0.3 mg/kg [30]: 97.4%
inhibition in vivo at 0.01 mg/kg [31]: 21%
inhibition in vivo at 0.03 mg/kg [32]: 5.6%

From ChEMBL document CHEMBL1153060, “Part 1: Structure-Activity Relationship (SAR) investigations of fused pyrazoles as potent, selective and orally available inhibitors of p38alpha mitogen-activated protein kinase” (Bioorg Med Chem Lett, 2009)
